High-throughput results: PubChem, The Scripps Research Institute Molecular Screening Center
Sampled rows, rich in hits. Any-hit rate of the full collection: about 1.3%.
PP1 counter = blocks human PP1-alpha phosphatase, a PP5 counter-screen. inhibition, % at 6.7 µM. P62136. purified PP1alpha, OMFP fluorescence. actives 0.9% (n = 320,000);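 active means inhibition above the mean inhibition of all tested compounds plus 3 SD, computed separately for each screening campaign, cut at about 15% in these data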
Target sequence (P62136 whole entry, looked up): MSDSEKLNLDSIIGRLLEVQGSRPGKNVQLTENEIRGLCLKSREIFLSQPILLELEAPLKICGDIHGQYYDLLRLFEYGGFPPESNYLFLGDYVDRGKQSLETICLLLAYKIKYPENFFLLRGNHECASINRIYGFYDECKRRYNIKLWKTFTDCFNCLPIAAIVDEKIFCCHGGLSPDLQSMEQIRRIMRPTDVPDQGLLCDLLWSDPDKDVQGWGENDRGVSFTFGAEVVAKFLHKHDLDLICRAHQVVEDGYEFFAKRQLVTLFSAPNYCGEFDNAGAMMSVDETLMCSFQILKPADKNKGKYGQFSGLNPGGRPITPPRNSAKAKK
NR2E3 ag-1 = agonists of human NR2E3 nuclear receptor. Q9Y5X4. CHO-S Gal4-NCOR/VP16-NR2E3 two-hybrid, luciferase. inhibition of corepressor binding, % at 3.98 µM. actives 0.35% (n = 360,000);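 active means inhibition above the mean of all tested compounds plus 3 SD, cut at about 70% in these data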;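 further: 0% = DMSO with NR2E3 transfected cells and 100% = cells lacking NR2E3 construct; higher means lower luciferase signal from less NR2E3 corepressor binding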
NR2E3 ag-2 = agonists of human nuclear receptor NR2E3 | Q9Y5X4 | GST-NR2E3/biotin-RetCOR TR-FRET, 1536-well | AID 2300 | actives 0.12% (n = 320,000) | inhibition of corepressor binding, % at 4.78 µM;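 active means percent inhibition above the cutoff of mean plus 3 SD of all tested compounds, set per screening campaign, cut at about 20% in these data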;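 further: 0% = DMSO wells and 100% = biotin wells as full block of FRET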
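System: GST-NR2E3 and biotin-RetCOR proteins; probe or stimulus: 7 nM biotin-RetCOR; doses: compound at 4.8 µM, single dose; schedule: Compound–protein incubation for 5 h at 4 °C; detection: time-resolved FRET; read-out: percent inhibition; controls: biotin wells as high control, 0.6% DMSO wells as low control; format: 1536-well plates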
PP5 inh = PP5 (human) phosphatase inhibition | P53041 | purified PP5c, OMFP substrate fluorescence | inhibition, % at 6.7 µM | actives 0.18% (n = 320,000) | AID 1987;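 active means inhibition above the campaign's mean inhibition across all tested compounds plus 3 SD, cut at about 9.5% in these data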;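 further: 0% = DMSO only and 100% = 100 µM cantharidin control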
NR2E3 ag confirm-1 = confirmation of human NR2E3 nuclear receptor agonists. AID 2379. activation (reported as inhibition), % at 3.98 µM. cell-free NR2E3 corepressor release, TR-FRET, 5 h. actives 39% (n = 360). shares compounds with NR2E3 ag-2; in the data active means activation above about 20%
PPARg-NCOR2 ag = counter-screen for NR2E3 agonists: human PPARgamma-NCOR2 interaction agonists; shares compounds with NR2E3 ag-2; TR-FRET PPARg-NCOR2 coregulator interaction, biochemical; inhibition, % at 3.98 µM; actives 45% (n = 360); in the data active means inhibition above about 20%;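 further: 0% = DMSO vehicle and 100% = wells without protein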
NR2E3 ag confirm-2 = NR2E3 agonism confirmed in two-hybrid assay; actives 51% (n = 2,300); inhibition, % at 3.98 µM; AID 624378; CHO-S mammalian two-hybrid NR2E3-NCOR, luciferase luminescence; shares compounds with NR2E3 ag-1;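 active means average inhibition above a cutoff equal to the mean inhibition of all tested compounds plus one SD, cut at about 70% in these data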;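 further: 0% = DMSO in NR2E3 cells and 100% = DMSO in cells lacking NR2E3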
VP16 counter = GAL4-VP16 reporter inhibition in NR2E3 agonist counterscreen; shares compounds with NR2E3 ag-1; CHO-S GAL4-VP16 luciferase reporter, luminescence; inhibition, % at 3.98 µM; AID 624379; actives 29% (n = 2,300);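 active means mean inhibition above a cutoff equal to the average over all tested compounds plus one standard deviation, cut at about 70% in these data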;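 further: luciferase from a UAS reporter driven by GAL4-VP16 transactivation; 0% = DMSO with VP16-transfected cells and 100% = DMSO with cells lacking VP16; higher means less reporter light so more repression of VP16 activity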
Starred values were filed as active, the others as inactive; . = no result given.

SMILES	PP1 counter	NR2E3 ag-1	NR2E3 ag-2	PP5 inh	NR2E3 ag confirm-2	VP16 counter	others
Cc1nc2cc(OC(=O)N(C)Cc3cccc(-c4ccncc4)c3)ccc2s1	.	66.8	.	.	62.3	53.8
COc1ccc(CNC(C)Cc2cccs2)cc1 (stereo unspecified)	-2.9	-7.4	1.8	-1.2	.	.
Cc1cc(OC(=O)c2ccco2)c2c3c(c(=O)oc2c1)CCCC3	3.7	93.1*	2.6	5.6	68.6	43.4
CN(Cc1cccc(-c2ccncc2)c1)C(=O)Oc1ccccc1Cc1ccccc1	.	80.8*	.	.	79.7*	78.7*
Brc1ccc2c(c1)-n1nncc1CN(CC1CCCCC1)C2	.	-21.3	.	.	.	.
CC(N)C(=O)NC1C2C(=C(O)CC(O)C2O)C(=O)OC1(C)C(Cl)Cl (stereo unspecified)	.	98.1*	.	.	96.1*	91.9*
CC12Nc3ccccc3C(=O)N1Cc1cnnn1-c1ccccc12 (stereo unspecified)	.	-15.2	.	.	.	.
CC(C)(O)/C=C/C(=O)C(C)(O)C1C(O)CC2(C)C3CC=C4C(C=C(O)C(=O)C4(C)C)C3(C)C(=O)CC12C (stereo unspecified)	.	78.5*	.	.	46.8	57.2
COc1ccccc1CCNC(=O)CCC(=O)N1CC2C[C@@H](C1)Cn1c2cccc1=O	0.5	-31.7	-2.1	0.0	.	.
Cc1nn(Cc2ccccc2)c(C)c1C(=O)OCC(=O)Nc1ccccc1SCC#N	1.8	-23.0	-0.8	-0.9	.	.
Cc1ccc2cc(C=C(C#N)C#N)c(Cl)nc2c1	1.7	1.6	-1.0	2.8	.	.
CC(C)(C)c1ccc(CSc2cnn(C(C)(C)C)c(=O)c2Cl)cc1	-0.8	107.3*	-1.9	2.0	99.6*	93.3*
CC(C)=CCN1CC[C@@]2(C)c3cc(O)ccc3CC1C2C (stereo partly specified)	.	-30.0	.	.	.	.
COC(=O)C1CN(C#N)N(c2ccc(Cl)cc2)C12c1ccccc1-c1ccccc12 (stereo unspecified)	10.3	80.2*	0.4	1.9	91.6*	62.9
c1ccc(-c2ccc(CN3Cc4ccccc4-n4nncc4C3)cc2)cc1	.	59.5	.	.	83.1*	59.9
NC(Cc1ccc(Cl)cc1)c1csc(Nc2ncccn2)n1 (stereo unspecified)	.	58.1	.	.	51.4	27.7
Oc1c(Br)c(Br)c(Br)c(Br)c1Br	9.8	100.9*	0.5	3.7	99.5*	88.2*
CC1CCC/C=C/C2CC(O)CC2C(O)/C=C/C(=O)O1 (stereo unspecified)	-1.2	83.2*	2.2	0.5	98.6*	55.8
CCCCNC(=O)c1c(N)n(CCCOC)c2nc3ccccc3nc12	4.6	-21.9	4.1	4.9	.	.
C[C@H]1CCC[C@@H](O)CCC/C=C/c2cc(O)cc(O)c2C(=O)O1	4.8	24.7	2.8	1.0	.	.
NC(Cc1ccc(F)cc1)c1csc(Nc2ncccn2)n1 (stereo unspecified)	.	50.5	.	.	21.8	-6.6
CCOC(=O)c1c(C)[nH]c(C)c1C(=O)C(Cc1ccccc1)N(C)C (stereo unspecified)	-2.3	-29.1	2.7	-2.6	.	.
CC(C)OC1CCCC(O)C1CC(=O)O (stereo unspecified)	0.6	13.0	-2.9	-0.7	.	.
CCn1cc(CN2CCCC(C(=O)c3sccc3C)C2)cn1 (stereo unspecified)	-6.9	-24.3	4.2	-1.5	.	.
CC1=CC(C)CC(C)OC(=O)CC(c2ccc(O)cc2)NC(=O)C(Cc2c(Br)[nH]c3ccccc23)N(C)C(=O)C(C)NC(=O)C(C)C1 (stereo unspecified)	.	64.2	.	.	58.0	62.8
SMILES	PP1 counter	NR2E3 ag-1	NR2E3 ag-2	PP5 inh	NR2E3 ag confirm-2	VP16 counter	others
CN(C)c1ccc2c(c1)N=C(c1ccco1)OP2(=S)N1CCOCC1 (stereo unspecified)	3.1	-65.8	0.3	-1.2	.	.
COC1CC2C=C(C)C=CC=CC(=O)NC(c3ccccc3)CC=CCCC(O)CC(=O)C2=C1O (stereo unspecified)	.	102.7*	.	.	98.5*	95.4*
CN1/C(=C\C=Nc2ccccc2)C(C)(C)c2ccccc21	-1.4	-1.1	0.3	0.0	.	.
O=[N+]([O-])c1ccc(N(CCO)CCO)c2c1no[n+]2[O-]	.	76.5*	.	.	54.4	44.2
COC(=O)C1=C(c2ccc(F)cc2OCc2ccccc2)C[C@@H]2CC[C@H]1N2C(=O)NCc1ccc(F)cc1	2.7	-19.7	4.1	4.5	.	.
CC(C)CCn1c(N)c(C(=O)NCc2cccs2)c2nc3ccccc3nc21	-1.6	-36.9	1.1	-0.1	.	.
CC(c1ccccc1)n1cncc1C(=O)O (stereo unspecified)	-1.3	-8.9	0.7	-1.8	.	.
CN(Cc1cccc(-c2ccncc2)c1)C(=O)Oc1ccccc1Cl	.	87.6*	.	.	73.1*	76.5*
Cc1nc2c(=O)n(C)c(=O)nc-2n(C)n1	43.5*	113.7*	38.2*	10.7*	99.8*	97.9*	NR2E3 ag confirm-1=40.0*;PPARg-NCOR2 ag=63.7*
CCC1CN2CCc3cc(OC)c(OC)cc3C2CC1CC1NCCc2c1[nH]c1ccc(O)cc21 (stereo unspecified)	.	102.4*	.	.	98.7*	99.1*
COC(=O)OCC12CCC(O1)C1(C)C(=O)OCC21 (stereo unspecified)	-1.9	11.4	-2.4	1.0	.	.
CN1C2CCC1CC(OC(=O)c1cc(Cl)cc(Cl)c1)C2 (stereo unspecified)	-1.3	-12.1	0.9	1.3	.	.
Oc1c(Cl)cccc1Cc1cc(Cl)cc(Cl)c1O	.	98.1*	.	.	100.4*	92.7*
COc1cc(C=C2C(=O)NC(=O)NC2=O)ccc1OS(=O)(=O)c1ccccc1[N+](=O)[O-]	3.5	-5.4	2.3	0.7	.	.
COC(=O)C1=C(c2ccc(-c3ccccc3)c(F)c2)C[C@@H]2CC[C@H]1N2C(=O)N1CCCC1	3.7	70.6*	1.9	2.0	53.7	56.2
Nc1ccccc1C(=O)OC1CSC1	-2.5	-4.1	1.0	0.3	.	.
O=c1[nH]c(O)c(N=Nc2cc([N+](=O)[O-])ccc2O)c(=O)[nH]1	6.5	-29.5	-21.1	1.0	.	.
CCCCCCCC(=O)NC(Oc1ccccc1[N+](=O)[O-])C(Cl)(Cl)Cl (stereo unspecified)	-1.5	-29.2	0.6	2.6	.	.
CC1CC(C)(O)CC(C(O)CC2CC(=O)NC(=O)C2)C1=O (stereo unspecified)	.	100.4*	.	.	100.1*	98.7*
C[C@H]1[C@@H](OS(=O)(=O)O)C[C@@H]2C[C@H]([C@@H](O)c3cc(=O)[nH]c(=O)[nH]3)NC3=NC[C@H]1N32	.	100.7*	.	.	98.9*	82.0*
